# An excerpt weighted towards active compounds, which were near 4.9% of everything screened.
# NPY-Y2 antag = NPY-Y2 (human) receptor antagonism; NPY-Y2 expressing cells, antagonist mode; inhibition, % at 2.7 µM; 140,000 compounds, 0.99% hits; AID 793; in the data active = inhibition above about 17%;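 note: 0% = vehicle with agonist challenge and 100% = reference antagonist with challenge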
# WT yeast gro inh = growth inhibition of WT yeast, mitochondrial fusion screen | 190,000 compounds, 2.1% hits | inhibition, % at 10 µM | mitochondrial fusion phenotypic screen, WT strain; in the data active = inhibition above about 58%; tested in S. cerevisiae
# NPY2 pot ag = potentiators or agonists of human neuropeptide Y receptor Y2. P49146. 220,000 compounds, 0.45% hits. cells expressing NPY-Y2, potentiator/agonist read-out. AID 1359. activation, % at 3.6 µM; in the data active = activation above about 27%;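 note: cells stimulated with NPY near EC25 plus isoproterenol at EC100; 0% = vehicle plus submaximal agonist and 100% = vehicle plus saturating agonist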
# RAM inhibit = yeast RAM network inhibition; S. cerevisiae dse1pr::URA3 reporter, 5-FOA growth OD615, 2 d; analog-sensitive cbk1-as2 kinase mutant strain; inhibition, % at 50 µM; 190,000 compounds, 1.8% hits; AID 868;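 active = inhibition above a set limit, 3 SD over mean compound inhibition, cut at about 8.4% in these data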;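 note: 0% = DMSO-only wells with no growth and 100% = 10 µM 1-NA-PP1 full growth; inhibition rescues growth on 5-FOA so higher OD means more RAM inhibition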
# NPY-Y1 PAM-ag = potentiators or agonists of human neuropeptide Y receptor Y1; P25929; activation, % at 3.6 µM; 220,000 compounds, 0.37% hits; NPY-Y1 expressing cells, potentiator/agonist activation; in the data active = activation above about 33%, passing the limit was not always enough;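 note: cells stimulated with NPY at EC10 then isoproterenol at EC100; 0% = low agonist plus stimulus and 100% = saturating agonist plus stimulus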
# Target sequence (P25929 whole entry, looked up): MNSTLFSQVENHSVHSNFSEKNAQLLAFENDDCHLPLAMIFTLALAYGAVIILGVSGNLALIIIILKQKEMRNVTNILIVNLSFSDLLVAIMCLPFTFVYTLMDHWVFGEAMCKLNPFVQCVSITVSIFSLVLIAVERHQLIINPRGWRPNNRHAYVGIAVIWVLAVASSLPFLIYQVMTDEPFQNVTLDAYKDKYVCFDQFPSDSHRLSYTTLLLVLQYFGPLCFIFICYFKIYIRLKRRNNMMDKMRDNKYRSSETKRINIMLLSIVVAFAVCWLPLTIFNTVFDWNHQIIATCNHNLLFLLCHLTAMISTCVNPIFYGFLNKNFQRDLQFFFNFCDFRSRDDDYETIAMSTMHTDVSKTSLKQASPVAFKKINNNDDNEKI
# NPY Y1 blocker = blocks the human neuropeptide Y Y1 receptor. AID 1040. 200,000 compounds, 1% hits. inhibition, % at 3.6 µM. HEK293-CNG Y1 cells, membrane potential fluorescence; NPY at EC95, then isoproterenol. P25929;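 active = inhibition above the campaign mean inhibition of all tested compounds plus 3 SD, cut at about 20% in these data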;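 note: 0% = DMSO wells given NPY plus isoproterenol and 100% = isoproterenol alone without NPY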
#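 Benchmarks – high control isoproterenol alone, low control NPY with isoproterenol · Material – HEK293 Y1/CNG channel cell line · Times – dye 3 h, compound 60 min room temperature, stimulation 45 min · Probe or stimulus – NPY (25 nM), isoproterenol (1 µM), Ro 20-1724 (25 µM) · Evaluation – % inhibition of NPY effect · Signal – fluorescence, membrane potential probe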
# Numbers without * were called inactive; · = no result shown.
SMILES,NPY-Y2 antag,WT yeast gro inh,NPY2 pot ag,RAM inhibit,NPY-Y1 PAM-ag,NPY Y1 blocker
O=C(NCCCN1CCOCC1)Nc1ccc(Cc2ccc(NC(=O)NCCCN3CCOCC3)cc2)cc1,1,-12,-1,3,11,7
COc1ccc(N=Nc2ccc(O)c3ncccc23)cc1,·,·,25,·,40,·
COc1ccc([N+](=O)[O-])cc1NC(=O)N(C)Cc1ccco1,·,·,2,·,19,·
COC(=O)/C(=N/Nc1ccccc1)N1CCCc2ccccc21,22*,1,-13,3,6,29*
Cc1cc2ccccn2c1C(=O)c1ccc(N/N=C/c2ccc(C(=O)O)cc2)c([N+](=O)[O-])c1,·,·,-20,·,21,·
CC(C)COc1ccc(CSCCNC(=S)Nc2ccccc2)cc1,3,76*,-2,9.0*,7,2
CCOC(=O)c1c(C)[nH]c(N=Nc2cccc(OC)c2)c1C,·,67,9,6,-7,-2
O=C(/C(=C/O)N=Nc1ccccc1)c1ccc(Cl)cc1,·,68*,0,7,3,-3
OCCNc1ncnc2c1sc1nc(N3CCOCC3)c3c(c12)CCC3,·,-4,-3,2,6,4
COc1ccc2nc(NC(=O)C3CCN(S(=O)(=O)c4cccc5nsnc45)CC3)sc2c1,-2,5,29,7,47*,-8
CCN(CC)C(=O)/C(=C/c1ccc2c(c1)OCO2)NC(=O)c1ccc(Br)cc1,4,-5,10,1,8,4
CN1Cc2c(N3CCOCC3)nc3sc(C#N)c(N)c3c2CC1(C)C,·,·,4,·,13,·
Cc1cc(N2CCN(C(=O)c3ccco3)CC2)n2nc(C)c(-c3ccccc3)c2n1,1,63*,-1,1,-10,0
COc1ccc2c(c1)O[C@H](c1ccc3c(c1)OCO3)[C@@H](OC(=O)N[C@H](C)C1CCCCC1)C2=O,12,32,-12,4,-8,3
CSc1nc(N2CCN(CCO)CC2)c2sc3nc(-c4ccco4)c4c(c3c2n1)CCC4,·,93*,·,·,·,·
COc1cccc(-n2nc(C#N)c(Cl)cc2=O)c1,·,77*,11,-1,9,4
Cc1ccc(CNc2oc(-c3ccco3)nc2S(=O)(=O)c2ccccc2)cc1,4,63*,-3,7,-26,6
CCOc1ccc2c(c1)-c1c(ssc1=S)C(C)(C)N2,-10,28,45*,8,44*,-14
CCCCN1/C(=C/c2ccc3ccccc3[n+]2CC)Sc2ccccc21,·,71,-1,1,-2,9
O=[N+]([O-])c1cc(C(F)(F)F)ccc1NCCc1c[nH]c2ccccc12,-1,62*,18,8,23,-4
CC(Cl)C(=O)Nc1cc(C(C)(C)C)nn1-c1ccccc1 (configuration not stated),·,-14,-5,0,10,8
Cc1ccc2nc(SC(C)C(=O)N3CC(C)OC(C)C3)[nH]c2c1 (configuration not stated),·,-4,-11,1,12,21*
Cc1nc2c3cc(Cl)ccc3n(CCN3CCOCC3)c2s1,·,·,-8,·,-46,·
O=C(CCN1c2ccccc2Sc2ccccc21)Oc1ccccc1,0,16,9,8,3,8
Cc1cc(C)n(-c2nc(NCCC(C)C)c3c4c(sc3n2)COC(C)(C)C4)n1,6,80*,-3,0,5,7
Cn1ccnc1SCC(=O)c1ccc(Br)cc1,1,67*,12,0,-2,0
COC(=O)c1c(NC(NC(=O)C(C)C)C(Cl)(Cl)Cl)sc2c1CCC2 (configuration not stated),-3,60*,7,3,8,0
Cc1ccc(Nc2nc(NCc3ccco3)c3ccccc3n2)cc1,·,94*,11,3,-4,13

# Screens from PubChem.
